Assay results gathered from unrelated publications.
Protocols differ between the studies behind these lines.
Target: Aurora kinase A (AURKA, Homo sapiens, UniProt O14965)
One construct used (O14965 1-403): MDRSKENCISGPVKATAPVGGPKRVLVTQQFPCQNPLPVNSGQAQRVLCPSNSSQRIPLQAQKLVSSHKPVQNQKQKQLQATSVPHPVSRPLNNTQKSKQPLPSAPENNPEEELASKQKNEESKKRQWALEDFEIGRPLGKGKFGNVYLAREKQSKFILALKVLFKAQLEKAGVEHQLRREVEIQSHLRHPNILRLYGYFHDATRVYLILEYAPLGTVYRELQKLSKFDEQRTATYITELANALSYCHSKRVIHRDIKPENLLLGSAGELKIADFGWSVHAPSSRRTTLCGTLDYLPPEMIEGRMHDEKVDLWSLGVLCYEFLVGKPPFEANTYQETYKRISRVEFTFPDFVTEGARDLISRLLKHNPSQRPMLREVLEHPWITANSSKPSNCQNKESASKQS

CN(c1nccc(-c2cnn3ncccc23)n1)C1CC1 — remaining binding (binding; 1 µM): 84%
Nc1ncc2c(n1)-c1c([nH]c3ccc(C#CC4CC4)cc13)CCCC2 — remaining binding (binding; competition with immobilised ligand; 1 µM): 80%
N[C@@H]1CCN(c2nccc(-c3cnn4ncccc34)n2)C1 — remaining binding (binding; 1 µM): 100%
C[C@H](c1ccc(F)cc1)N(Cc1cccc(C(=O)O)c1)C(=O)c1cnc2ccccc2c1 — remaining binding (cell-free assay; competition with immobilised ligand; 1 µM): 100%
C[C@@H]1CN(c2ccc3ncc(-c4ccc5[nH]nc(C6CC6)c5c4)n3n2)C[C@H](C)O1 — remaining binding (binding; competition with immobilised ligand; 50 nM): 87%
Nc1cnc(N2CCc3cc(S(=O)(=O)Nc4c(F)cc(Cl)cc4F)cc(N4CCCC4=O)c32)nc1 — remaining binding (cell-free assay; competition with immobilised ligand; 1 µM): 100%
O=C(Nc1c[nH]nc1C(=O)NC1CCNCC1)c1cc(F)cc(F)c1 — remaining binding (binding; competition with immobilised ligand; 1 µM): 100%
Cc1cnc(Nc2ccc(C(=O)N3CCC(N4CCCC4)CC3)cc2)nc1-c1cc2ccccc2s1 — remaining binding (binding; competition with immobilised ligand; 1 µM): 2%
CNC(=O)[C@@H]1CC[C@@H](n2c(-c3ccc4cnccc4c3)nc3ccc(C(=O)NCc4cccc(C(N)=O)c4)cc32)C1 — remaining binding (binding; competition with immobilised ligand; 1 µM): 100%
CS(=O)(=O)NCC[C@H](NC(=O)c1cncc2c1cnn2-c1ccc(F)cc1)c1ccnc(S(C)(=O)=O)c1 — remaining binding (cell-free assay; competition with immobilised ligand; 1 µM): 100%
CN(C)c1nccc(-c2cnc3ncccn23)n1 — remaining binding (binding; 1 µM): 49%
O=C(NCc1ncc(C(F)(F)F)cc1Cl)c1ccc2c(c1)C1(CCS(=O)(=O)CC1)[C@@H](C1CC1)N2S(=O)(=O)c1ccc(F)cc1 — remaining binding (cell-free assay; competition with immobilised ligand; 1 µM): 81%
CN(CCCC(F)(F)F)c1nccc(-c2cnn3ncccc23)n1 — remaining binding (binding; 1 µM): 90%
CSc1cccnc1N1CCN(Cc2nc3ccccc3[nH]2)CC1 — remaining binding (cell-free assay; competition with immobilised ligand; 1 µM): 74%
C=CC(=O)N1CCC(C(=O)NCC(=O)N2CCN(c3nc(-c4cnc(N)nc4C(F)F)nc(N4CCOCC4)n3)CC2)CC1 — remaining binding (binding; competition with immobilised ligand; 1 µM): 96%
O=C(c1ccc(Nc2ncc(Cl)c(-c3cc4ccccc4s3)n2)cc1)N1CCC(N2CCCC2)CC1 — remaining binding (binding; competition with immobilised ligand; 1 µM): 9.2%
C[C@H]1CCN(c2nccc(-c3cnn4ncccc34)n2)C1 — remaining binding (binding; 1 µM): 91%
